Source: ChEMBL document CHEMBL2177013, “Synthesis and biological evaluation of tylophorine-derived dibenzoquinolines as orally active agents: exploration of the role of tylophorine e ring on biological activity” (J Med Chem, 2012)
pEC50: −log10 of the molar value. Converted amounts (≈) assume the structure as drawn. The source made the active and inactive calls. No cut-off for these calls is given here.

System: not listed separately
Experiment: Cmax in Sprague-Dawley rat at 3 mg/kg, po by HPLC-MS method
Assay type: ADME, organism-based
Design: dose 3 mg/kg, route oral
Conditions: in vivo
Procedure, shortened: (§1)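 Male rats (330−380 g, 9−10 weeks), jugular vein cannula implanted 1 day before, fasted. 3 mg/kg given iv or orally (n = 3) in DMA/PEG400 30/70 v/v. Blood (150 μL) drawn at 0, 2, 5 (iv only), 15, 30 min and 1, 2, 4, 6, 8, 12, 24 h; plasma analysed by HPLC-MS; noncompartmental analysis.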

Q: With `CCCN1CCc2c(c3cc(OC)c(OC)cc3c3cc(OC)c(OC)cc23)C1` as the compound, how does the Cmax read?
A: The Cmax was 87 ng/mL.

System: not listed separately
Experiment: AUC (0 to infinity) in Sprague-Dawley rat at 3 mg/kg, iv by HPLC-MS method
Assay type: ADME, organism-based
Design: time infinity, dose 3 mg/kg, route intravenous
Conditions: plasma
Procedure, shortened: (§2)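 Male rats (330−380 g, 9−10 weeks old), jugular vein cannulated 1 day before dosing, fasted; 3 mg/kg iv or oral in DMA/PEG400 (30/70, v/v), n = 3. Blood (150 μL) drawn at 0, 2, 5 (iv only), 15, 30 min and 1, 2, 4, 6, 8, 12, 24 h, kept on ice; plasma analysed by HPLC-MS; noncompartmental analysis.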

Q: Which AUC(0-inf) does the source give for `CCCN1CCc2c(c3cc(OC)c(OC)cc3c3cc(OC)c(OC)cc23)C1` here?
A: Its AUC(0-inf) is 824 ng·h/mL.

System: not listed separately
Experiment: AUC (0 to infinity) in Sprague-Dawley rat at 3 mg/kg, po by HPLC-MS method
Assay type: ADME, organism-based
Design: dose 3 mg/kg, route oral, time infinity
Conditions: plasma
Procedure, shortened: as §2

Q: Which AUC(0-inf) does the source give for `CCCN1CCc2c(c3cc(OC)c(OC)cc3c3cc(OC)c(OC)cc23)C1` here?
A: The AUC(0-inf) was 515 ng·h/mL.

System: not listed separately
Experiment: Solubility in DMSO
Assay type: physicochemical
Conditions: not given
Procedure, shortened: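 Compound dissolved in DMSO with sonication; maximal volume before precipitation measured and used to calculate saturation solubility.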

Q: Which solubility does the source give for `CCCN1CCc2c(c3cc(OC)c(OC)cc3c3cc(OC)c(OC)cc23)C1` here?
A: The solubility was 50 mM (≈ 19.8 mg/mL).

System: RAW264.7
Experiment: Reduction in LPS/INFgamma-induced COX2 protein expression in mouse RAW264.7 cells incubated for 20 hrs by Western blotting
Assay type: functional, cell-based
Conditions: not given
Procedure, shortened: (§3)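 LPS/IFNγ-stimulated RAW264.7 cells treated with compound for 20 h. iNOS, COX-2 and GAPDH detected by Western blot; representative of at least three independent experiments.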

Q: With `CCCN1CCc2c(c3cc(OC)c(OC)cc3c3cc(OC)c(OC)cc23)C1` as the compound, how does the Activity read?
A: Its Activity is “Active”.

System: HepG2
Experiment: Growth inhibition of human HepG2 cells
Assay type: functional
Conditions: not given
Procedure, shortened: (§4)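 Cells seeded per well: NUGC-3 4500, HONE-1 6000, MCF-7 6500, NCI-H460 2500, HepG2 10000, A549 5000; A549 grown in RPMI 1640 with 2 g/L NaHCO₃, 2 mM L-glutamine and 10% FBS. GI₅₀ = concentration giving 50% growth inhibition, mean of at least three experiments each in duplicate. Paclitaxel served as positive control.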

Q: Which GI50 does the source give for `CCCN1CCc2c(c3cc(OC)c(OC)cc3c3cc(OC)c(OC)cc23)C1` here?
A: The GI50 was 770 nM.

System: A549
Experiment: Down regulation of cyclin A2 expression in human A549 cells incubated for 24 hrs by Western blotting
Assay type: functional, cell-based
Conditions: not given

Q: With `CCCN1CCc2c(c3cc(OC)c(OC)cc3c3cc(OC)c(OC)cc23)C1` as the compound, how does the Activity read?
A: Its Activity is “Active”.

System: not listed separately
Experiment: Clearance in Sprague-Dawley rat at 3 mg/kg, iv by HPLC-MS method
Assay type: ADME, organism-based
Design: dose 3 mg/kg, route intravenous
Conditions: in vivo
Procedure, shortened: as §1

Q: Which clearance does the source give for `CCCN1CCc2c(c3cc(OC)c(OC)cc3c3cc(OC)c(OC)cc23)C1` here?
A: Its clearance is 60.8 mL/min/kg.

System: MCF7
Experiment: Down regulation of cyclin A2 expression in human MCF7 cells incubated for 24 hrs by Western blotting
Assay type: functional, cell-based
Conditions: not given

Q: With `CCCN1CCc2c(c3cc(OC)c(OC)cc3c3cc(OC)c(OC)cc23)C1` as the compound, how does the Activity read?
A: The Activity was “Active”.

System: not listed separately
Experiment: Solubility in DMA
Assay type: physicochemical
Conditions: not given

Q: With `CCCN1CCc2c(c3cc(OC)c(OC)cc3c3cc(OC)c(OC)cc23)C1` as the compound, how does the solubility read?
A: The solubility was “soluble”.

System: NCI-H460
Experiment: Down regulation of cyclin A2 expression in human NCI-H460 cells incubated for 24 hrs by Western blotting
Assay type: functional, cell-based
Conditions: not given

Q: Which Activity does the source give for `CCCN1CCc2c(c3cc(OC)c(OC)cc3c3cc(OC)c(OC)cc23)C1` here?
A: The Activity was “Active”.

System: MCF7
Experiment: Growth inhibition of human MCF7 cells
Assay type: functional
Conditions: not given
Procedure, shortened: as §4

Q: With `CCCN1CCc2c(c3cc(OC)c(OC)cc3c3cc(OC)c(OC)cc23)C1` as the compound, how does the GI50 read?
A: Its GI50 is 510 nM.

System: NCI-H460
Experiment: Induction of c-Jun protein accumulation in human NCI-H460 cells incubated for 24 hrs by Western blotting
Assay type: functional, cell-based
Conditions: not given

Q: Which Activity does the source give for `CCCN1CCc2c(c3cc(OC)c(OC)cc3c3cc(OC)c(OC)cc23)C1` here?
A: Its Activity is “Active”.

System: Transmissible gastroenteritis virus
Experiment: Antiviral activity against Transmissible gastroenteritis virus infected in ST cells pre-treated 2 hrs before virus infection measured 6 hrs post virus infection by immunofluorescent assay
Assay type: functional, organism-based
Conditions: Alphacoronavirus 1, ST
Procedure, shortened: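 ST cells, with or without 2 h compound pretreatment (10 concentrations), infected with TGEV at MOI 10. Immunofluorescence with anti-spike and anti-nucleocapsid antibodies at 6 hpi. EC50 from dose–response curves, mean of at least three experiments, each in duplicate.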

Q: With `CCCN1CCc2c(c3cc(OC)c(OC)cc3c3cc(OC)c(OC)cc23)C1` as the compound, how does the pEC50 read?
A: Its pEC50 is 6.08.

System: not listed separately
Experiment: Volume of distribution at steady state in Sprague-Dawley rat at 3 mg/kg, iv by HPLC-MS method
Assay type: ADME, organism-based
Design: dose 3 mg/kg, route intravenous
Conditions: in vivo, read-out: Vdss
Procedure, shortened: as §1

Q: For `CCCN1CCc2c(c3cc(OC)c(OC)cc3c3cc(OC)c(OC)cc23)C1`, which Vd is on record?
A: The Vd was 9 L/kg.

System: not listed separately
Experiment: Growth inhibition of human HONE1 cells
Assay type: functional
Conditions: not given
Procedure, shortened: as §4

Q: Which GI50 does the source give for `CCCN1CCc2c(c3cc(OC)c(OC)cc3c3cc(OC)c(OC)cc23)C1` here?
A: Its GI50 is 1210 nM.

System: not listed separately
Experiment: Oral bioavailability in Sprague-Dawley rat at 3 mg/kg by HPLC-MS method
Assay type: ADME, organism-based
Conditions: in vivo
Procedure, shortened: as §1

Q: For `CCCN1CCc2c(c3cc(OC)c(OC)cc3c3cc(OC)c(OC)cc23)C1`, which bioavailability is on record?
A: The bioavailability was 62.8%.

System: NUGC-3
Experiment: Growth inhibition of human NUGC3 cells
Assay type: functional
Conditions: not given
Procedure, shortened: as §4

Q: With `CCCN1CCc2c(c3cc(OC)c(OC)cc3c3cc(OC)c(OC)cc23)C1` as the compound, how does the GI50 read?
A: The GI50 was 470 nM.

System: MCF7
Experiment: Induction of c-Jun protein accumulation in human MCF7 cells incubated for 24 hrs by Western blotting
Assay type: functional, cell-based
Conditions: not given

Q: With `CCCN1CCc2c(c3cc(OC)c(OC)cc3c3cc(OC)c(OC)cc23)C1` as the compound, how does the Activity read?
A: Its Activity is “Active”.

System: Transmissible gastroenteritis virus
Experiment: Antiviral activity against Transmissible gastroenteritis virus infected in ST cells assessed as reduction in N-protein expression pre-treated before virus infection measured 16 hrs post virus infection by Western blotting
Assay type: functional, organism-based
Conditions: not given
Procedure, shortened: (§5)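 ST cells pretreated with compound, then infected with TGEV. Western blot for nucleocapsid (N) protein, caspase 3 (cleavage of procaspase 3) and GAPDH at 16 hpi. Representative of at least three independent experiments.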

Q: With `CCCN1CCc2c(c3cc(OC)c(OC)cc3c3cc(OC)c(OC)cc23)C1` as the compound, how does the Activity read?
A: Its Activity is “Active”.

System: A549
Experiment: Induction of c-Jun protein accumulation in human A549 cells incubated for 24 hrs by Western blotting
Assay type: functional, cell-based
Conditions: not given

Q: For `CCCN1CCc2c(c3cc(OC)c(OC)cc3c3cc(OC)c(OC)cc23)C1`, which Activity is on record?
A: The Activity was “Active”.

System: not listed separately
Experiment: Cytotoxicity against mouse RAW264.7 cells
Assay type: cell-based
Conditions: not given
Procedure, shortened: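 RAW264.7 cells stimulated with LPS/IFNγ and compound-treated in parallel with the NO assay; CC50 taken as concentration giving 50% inhibition of cell growth. Mean of at least three experiments, each in duplicate.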

Q: With `CCCN1CCc2c(c3cc(OC)c(OC)cc3c3cc(OC)c(OC)cc23)C1` as the compound, how does the CC50 read?
A: Its CC50 is greater than 4000 nM.

System: not listed separately
Experiment: Tmax in Sprague-Dawley rat at 3 mg/kg, po by HPLC-MS method
Assay type: ADME, organism-based
Design: dose 3 mg/kg, route oral
Conditions: in vivo
Procedure, shortened: as §1

Q: Which Tmax does the source give for `CCCN1CCc2c(c3cc(OC)c(OC)cc3c3cc(OC)c(OC)cc23)C1` here?
A: Its Tmax is 4 h.

System: not listed separately
Experiment: Apparent elimination half life in Sprague-Dawley rat at 3 mg/kg, iv by HPLC-MS method
Assay type: ADME, organism-based
Design: dose 3 mg/kg, route intravenous
Conditions: in vivo, read-out: betat1/2(app) (converted)
Procedure, shortened: as §1

Q: Which half-life does the source give for `CCCN1CCc2c(c3cc(OC)c(OC)cc3c3cc(OC)c(OC)cc23)C1` here?
A: Its half-life is 2.7 h.

System: not listed separately
Experiment: Apparent elimination half life in Sprague-Dawley rat at 3 mg/kg, po by HPLC-MS method
Assay type: ADME, organism-based
Design: dose 3 mg/kg, route oral
Conditions: in vivo, read-out: betat1/2(app) (converted)
Procedure, shortened: as §1

Q: Which half-life does the source give for `CCCN1CCc2c(c3cc(OC)c(OC)cc3c3cc(OC)c(OC)cc23)C1` here?
A: The half-life was 2.4 h.

System: RAW264.7
Experiment: Reduction in LPS/INFgamma-induced iNOS protein expression in mouse RAW264.7 cells incubated for 20 hrs by Western blotting
Assay type: functional, cell-based
Conditions: not given
Procedure, shortened: as §3

Q: For `CCCN1CCc2c(c3cc(OC)c(OC)cc3c3cc(OC)c(OC)cc23)C1`, which Activity is on record?
A: Its Activity is “Active”.

System: NCI-H460
Experiment: Growth inhibition of human NCI-H460 cells
Assay type: functional
Conditions: not given
Procedure, shortened: as §4

Q: Which GI50 does the source give for `CCCN1CCc2c(c3cc(OC)c(OC)cc3c3cc(OC)c(OC)cc23)C1` here?
A: Its GI50 is 450 nM.

System: A549
Experiment: Growth inhibition of human A549 cells
Assay type: functional
Conditions: not given
Procedure, shortened: as §4

Q: Which GI50 does the source give for `CCCN1CCc2c(c3cc(OC)c(OC)cc3c3cc(OC)c(OC)cc23)C1` here?
A: Its GI50 is 730 nM.

System: Transmissible gastroenteritis virus
Experiment: Antiviral activity against Transmissible gastroenteritis virus infected in ST cells assessed as reduction in caspase-3 activation pre-treated before virus infection measured 16 hrs post virus infection by Western blotting
Assay type: functional, organism-based
Conditions: not given
Procedure, shortened: as §5

Q: With `CCCN1CCc2c(c3cc(OC)c(OC)cc3c3cc(OC)c(OC)cc23)C1` as the compound, how does the Activity read?
A: The Activity was “Active”.

System: RAW264.7
Experiment: Antiinflammatory activity in mouse RAW264.7 cells assessed as inhibition of LPS-induced nitric oxide production incubated for 18 hrs by nitrate/nitrite assay
Assay type: functional, cell-based
Conditions: RAW264.7, 18 h
Procedure, shortened: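 RAW264.7 seeded 65000 cells/well, cultured 24 h, then medium replaced with complete medium containing IFNγ (20 ng/mL)/LPS (5 μg/mL) plus compound at various concentrations for 18 h; nitric oxide measured by Nitrate/Nitrite kit. EC50 as mean of at least three experiments, each in duplicate.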

Q: With `CCCN1CCc2c(c3cc(OC)c(OC)cc3c3cc(OC)c(OC)cc23)C1` as the compound, how does the pEC50 read?
A: The pEC50 was 5.86.
